Laboratory results from ChEMBL document CHEMBL3877264, “Quinolidene-rhodanine conjugates: Facile synthesis and biological evaluation” (Eur J Med Chem, 2017).
In brackets after ≈: the same amount, converted by molar mass.

Columns and labels:
[1] = system: Mycobacterium tuberculosis; test: Growth inhibition of Mycobacterium tuberculosis H37Ra ATCC 25177 at dormant stage at 12.5 ug/ml measured after 12 days by XTT dye based two fold dilution method relative to control; type: functional; conditions: H37Ra ATCC 25177, 288 h, read-out: GI
[2] = Cytotoxicity against human HeLa cells measured after 48 hrs by MTT assay; type: toxicity, cell-based
Staphylococcus aureus [3] = test: Growth inhibition of Staphylococcus aureus NCIM 2010 at 10 ug/ml measured after 12 hrs relative to control; type: functional; conditions: NCIM 2010, 12 h, read-out: GI
In short: (§1)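 Bacteria grown in LB at 37 °C and 180 rpm to OD 1. Compounds added to wells, then 0.1% inoculum of 1 OD culture (620 nm). Growth read as OD at 620 nm after 8 h for gram-negative and after 12 h for gram-positive strains.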

[4] = system: Mycobacterium tuberculosis; test: Growth inhibition of Mycobacterium tuberculosis H37Ra ATCC 25177 at active stage at 25 ug/ml measured after 8 days by XTT dye based two fold dilution method relative to control; type: functional; conditions: H37Ra ATCC 25177, 192 h, read-out: GI
In short: (§2)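 MTB H37Ra was grown in Dubos medium, then exposed in Mycobacterium pheli minimal medium (pH 6.6) to compounds dissolved in DMSO. The assay ended on day 8 (active) or day 12 (dormant). Viable cells were measured by XTT reduction menadione assay at 470 nm, blank-corrected, relative to vehicle control. Triplicates were expressed as mean ± SD. MIC came from dose-response curves.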

[5] = system: Mycobacterium tuberculosis; test: Growth inhibition of Mycobacterium bovis BCG ATCC 35743 at dormant stage at 3 ug/ml measured after 12 days by nitrate reductase dye based two fold dilution method relative to control; type: functional; conditions: BCG str. ATCC 35743, 288 h, read-out: GI
In short: (§3)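 M. bovis BCG was grown in Dubos medium and assayed in Mycobacterium pheli minimal medium (pH 6.6), with compounds from DMSO stocks. Incubation lasted 8 days for active and 12 days for dormant cultures. Viability was read by nitrate reductase at 540 nm against cell-free blanks, with vehicle set as 100% growth. Primary screen was at 30, 10 and 3 µg/ml, in triplicate, mean ± SD. MIC was taken from dose-response curves.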

Aspergillus niger = test: Antifungal activity against Aspergillus niger NCIM 1196 by standard agar method; type: functional
In short: (§4)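 MICs determined by standard agar method; DMSO as solvent control.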

[6] = system: Mycobacterium tuberculosis; test: Growth inhibition of Mycobacterium tuberculosis H37Ra ATCC 25177 at active stage at 0.78 ug/ml measured after 8 days by XTT dye based two fold dilution method relative to control; type: functional; conditions: H37Ra ATCC 25177, 192 h, read-out: GI; in short: as §2
[7] = system: Mycobacterium tuberculosis; test: Growth inhibition of Mycobacterium tuberculosis H37Ra ATCC 25177 at dormant stage measured after 12 days by XTT dye based two fold dilution method; type: functional; conditions: H37Ra ATCC 25177, 288 h; in short: as §2
[8] = Cytotoxicity against primary HUVEC assessed as growth inhibition at 100 ug/ml measured after 48 hrs by MTT assay relative to control; type: toxicity, cell-based; conditions: human, read-out: GI
[9] = system: Mycobacterium tuberculosis; test: Growth inhibition of Mycobacterium tuberculosis H37Ra ATCC 25177 at active stage at 50 ug/ml measured after 8 days by XTT dye based two fold dilution method relative to control; type: functional; conditions: H37Ra ATCC 25177, 192 h, read-out: GI; in short: as §2
[10] = system: Mycobacterium tuberculosis; test: Growth inhibition of Mycobacterium tuberculosis H37Ra ATCC 25177 at active stage at 3.13 ug/ml measured after 8 days by XTT dye based two fold dilution method relative to control; type: functional; conditions: H37Ra ATCC 25177, 192 h, read-out: GI; in short: as §2
Staphylococcus aureus [11] = test: Growth inhibition of Staphylococcus aureus NCIM 2010 at 30 ug/ml measured after 12 hrs relative to control; type: functional; conditions: NCIM 2010, 12 h, read-out: GI; in short: as §1
Pseudomonas fluorescens = test: Growth inhibition of Pseudomonas fluorescens NCIM 2036 at 30 ug/ml measured after 8 hrs relative to control; type: functional; conditions: NCIM 2036, 8 h, read-out: GI; in short: as §1
[12] = Cytotoxicity against […]-differentiated human THP1 cells measured after 48 hrs by MTT assay; type: toxicity, cell-based, THP-1
In short: (§5)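 MTT assay with 48 h compound exposure. THP-1 macrophages made by 24 h PMA treatment. Each concentration tested in triplicate in one experiment. % cytotoxicity = (control−test)/(control−blank)×100, with control = cells + DMSO and blank = medium without cells. IC50 from % survival versus concentration plots.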

Escherichia coli [13] = test: Antibacterial activity against Escherichia coli NCIM 2688 measured after 8 hrs; type: functional; conditions: NCIM 2688, 8 h; in short: as §1
[14] = system: Mycobacterium tuberculosis; test: Growth inhibition of Mycobacterium bovis BCG ATCC 35743 at dormant stage at 6.25 ug/ml measured after 12 days by nitrate reductase dye based two fold dilution method relative to control; type: functional; conditions: BCG str. ATCC 35743, 288 h, read-out: GI; in short: as §3
[15] = system: Mycobacterium tuberculosis; test: Growth inhibition of Mycobacterium bovis BCG ATCC 35743 at dormant stage at 0.78 ug/ml measured after 12 days by nitrate reductase dye based two fold dilution method relative to control; type: functional; conditions: BCG str. ATCC 35743, 288 h, read-out: GI; in short: as §3
[16] = Cytotoxicity against human THP1 cells measured after 48 hrs by MTT assay; type: toxicity, cell-based, THP-1; in short: as §5
[17] = system: Mycobacterium tuberculosis; test: Growth inhibition of Mycobacterium tuberculosis H37Ra ATCC 25177 at active stage at 1.56 ug/ml measured after 8 days by XTT dye based two fold dilution method relative to control; type: functional; conditions: H37Ra ATCC 25177, 192 h, read-out: GI; in short: as §2
[18] = Cytotoxicity against human HeLa cells at 100 ug/ml assessed as growth inhibition measured after 48 hrs by MTT assay relative to control; type: toxicity, cell-based; conditions: read-out: GI
Aspergillus flavus = test: Antifungal activity against Aspergillus flavus NCIM 539 by standard agar method; type: functional; in short: as §4
Staphylococcus aureus [19] = test: Growth inhibition of Staphylococcus aureus NCIM 2010 at 3 ug/ml measured after 12 hrs relative to control; type: functional; conditions: NCIM 2010, 12 h, read-out: GI; in short: as §1
[20] = system: Mycobacterium tuberculosis; test: Growth inhibition of Mycobacterium tuberculosis H37Ra ATCC 25177 at dormant stage at 25 ug/ml measured after 12 days by XTT dye based two fold dilution method relative to control; type: functional; conditions: H37Ra ATCC 25177, 288 h, read-out: GI; in short: as §2
[21] = system: Mycobacterium tuberculosis; test: Growth inhibition of Mycobacterium bovis BCG ATCC 35743 at dormant stage at 3.13 ug/ml measured after 12 days by nitrate reductase dye based two fold dilution method relative to control; type: functional; conditions: BCG str. ATCC 35743, 288 h, read-out: GI; in short: as §3
Escherichia coli [22] = test: Growth inhibition of Escherichia coli NCIM 2688 at 3 ug/ml measured after 8 hrs relative to control; type: functional; conditions: NCIM 2688, 8 h, read-out: GI; in short: as §1
[23] = Selectivity index, ratio of GI50 for HUVEC to MIC for Mycobacterium tuberculosis H37Ra ATCC 25177 at dormant stage

Compound | inhibition of growth at 12.5 µg/mL [1] | GI50 at 48 h [2] | inhibition of growth at 10 µg/mL (Staphylococcus aureus [3]) | inhibition of growth at 25 µg/mL [4] | inhibition of growth at 3 µg/mL [5] | MIC (Aspergillus niger) | inhibition of growth at 0.78 µg/mL [6] | IC50 [7] | IC90 [7] | inhibition at 48 h, 100 ug/ml [8] | inhibition of growth at 50 µg/mL [9] | inhibition of growth at 3.13 µg/mL [10] | inhibition of growth at 30 µg/mL (Staphylococcus aureus [11]) | inhibition of growth at 30 µg/mL (Pseudomonas fluorescens) | GI50 at 48 h [12] | MIC (Escherichia coli [13]) | GI50 at 48 h [16] | inhibition of growth at 1.56 µg/mL [17] | inhibition at 48 h, 100 ug/ml [18] | MIC (Aspergillus flavus) | also measured
O=C(O)CN1C(=O)/C(=C/c2cc3cc(F)ccc3nc2Cl)SC1=S | 1.72% | > 100 mg/L | -1.12% | 10.4% | 23.9% | 25 mg/L (≈ 65.3 µM) | -48.2% | > 30 mg/L | > 30 mg/L | 31.2% | 82.8% | -12.6% | -19% | 2.4% | > 100 mg/L | > 30 mg/L | > 100 mg/L | -22.9% | 9.01% | 100 mg/L (≈ 261 µM) | inhibition of growth at 6.25 µg/mL [14]: 100%; inhibition of growth at 0.78 µg/mL [15]: 98.5%; inhibition of growth at 3 µg/mL (Staphylococcus aureus [19]): -0.864%; inhibition of growth at 25 µg/mL [20]: 27.7%; inhibition of growth at 3.13 µg/mL [21]: 99.5%; inhibition of growth at 3 µg/mL (Escherichia coli [22]): -2.27%
Cc1cccc2cc(/C=C3\SC(=S)N(CC(=O)O)C3=O)c(Cl)nc12 | 51% | > 100 mg/L | -4.38% | 93.4% | 22.7% | 200 mg/L (≈ 528 µM) | -16% | 10.3 mg/L (≈ 27.2 µM) | 19.9 mg/L (≈ 52.5 µM) | 34% | 107% | -10.2% | 15.5% | 54.8% | > 100 mg/L | > 30 mg/L | > 100 mg/L | -2.86% | 3.1% | 100 mg/L (≈ 264 µM) | Selectivity Index [23]: 5; inhibition of growth at 3 µg/mL (Staphylococcus aureus [19]): -24.6%; inhibition of growth at 25 µg/mL [20]: 96.8%; inhibition of growth at 3 µg/mL (Escherichia coli [22]): 8.28%
